Publication PMC10237622 (Structure (London, England : 1993), 2023)

Tests used:
[1] = tested on: CSP peptides Pep-II through Pep-IV; test: BLI free energies of binding, peptides Pep-II through Pep-IV versus Pep-I; parameters: species or system Plasmodium falciparum; conditions: Pep-II though Pep-IV after subtraction of Pep-I
Outline: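 Free energy of binding was calculated from each experimental KD. The Pep-I value was subtracted from Pep-II through Pep-IV to isolate added binding energy from multivalent and homotypic interactions.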

[2] = biological target: CSP peptide Pep-IV (3 NPNV; 1 NPNA); test: Biolayer interferometry; assay type: binding, Plasmodium falciparum
[3] = tested on: peptides Pep-I through Pep-IV; test: Reverse-format BLI, immobilized L9 IgG dipped into peptide; assay type: binding, Plasmodium falciparum; conditions: IgG (5 ug/mL) immobilized on AHC biosensors to 0.1 nm, dipped into varying peptide concentrations, 30°C
[4] = tested on: CSP peptide Pep-II (1 NPNV; 1 NPNA); test: Biolayer interferometry; assay type: binding, Plasmodium falciparum
Outline: (§1)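 Streptavidin biosensors were loaded with biotinylated CSP peptide at 0.1 ug/mL in PBS + 1% BSA. Loading times were shortened per peptide (45, 30, 15, 3 s) to keep density below 0.01 nm. After a 60 s baseline, Fab (2000–2.7 nM), IgG (1000–1.3 nM) or IgM (100–0.1 nM) associated for 240–300 s, then dissociated 1200 s, at 30°C with agitation. Curves were drift-corrected against a loaded sensor in PBS and fitted globally to a 1:1 Langmuir model.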

[5] = tested on: CSP peptide Pep-I (1 NPNV; 0 NPNA); test: Biolayer interferometry; assay type: binding, Plasmodium falciparum; conditions: IgG versus Fab
Outline: as §1

[6] = tested on: CSP peptide Pep-III (2 NPNV; 0 NPNA); test: Biolayer interferometry; assay type: binding, Plasmodium falciparum

Row | Substance | increase in affinity, Fab/IgG/IgM context compared (in words) [1] | decrease in KD (in words) ([2]; L9 IgG, Pep-IV versus Pep-I) | affinity (in words) ([2]; Pep-IV (3 NPNV; 1 NPNA)) | affinity, reverse format (in words) [3] | increase in affinity (free energy of binding ΔG minus ΔG of Pep-I) ([4]; L9 IgG, homotypic and less preferred NPNA with two L9s (Pep-II), calculated from KD) [kcal/mol] | affinity, fold higher than to Pep-I ([4]; Pep-II versus Pep-I) | on-rate, fold higher than Fab [5] [fold] | increase in affinity (free energy of binding ΔG minus ΔG of Pep-I) ([6]; L9 IgG, homotypic and preferred NPNV with two L9s (Pep-III), calculated from KD) [kcal/mol] | affinity, fold higher than to Pep-II ([6]; Pep-III versus Pep-II)
1 | IgM: L9 IgM, produced in house | lowest in the IgM context | – | – | – | – | – | – | – | –
2 | L9 IgG: L9 IgG, produced in house | greatest in the IgG context | over two orders of magnitude | substantially higher affinity | comparable affinities to peptides Pep-I through Pep-IV | -1.1 | ~ 6 fold | 25 | -2.2 | ~ 6 fold
